Screens deposited in PubChem BioAssay by several laboratories.
Compounds with a hit are over-represented: about 3.6% of the library has one in this group of screens.
NS3 helicase inh = blocks Hepatitis C virus NS3 helicase unwinding. AID 1800. inhibition, % at 10.9 µM. NS3 helicase DNA unwinding, Cy5 molecular beacon fluorescence. 290,000 tested, 0.56% active;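 active = inhibition above the mean of all tested compounds plus 3 SD, set per campaign, cut at about 35% in these data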;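 also: 0% = DMSO wells and 100% = thioflavine S control wells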
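Material: hepatitis C virus NS3 helicase domain fragment enzyme; measured by: Cy5 fluorescence, 0 and 60 min reads; control set: DMSO and thioflavine S; incubation: 60 min unwinding reaction at 25 °C after ATP addition; read-out basis: % inhibition from 60/0 min fluorescence ratio, DMSO 0%, thioflavine S 100%; repeats: singlicate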
FGF22 binding = binders of recombinant human FGF22 by thermal shift; Q9HCT0; AID 651658; 340,000 tested, 1.5% active; activity (Tm shift, normalised), % at 9.99 µM; SYPRO orange fluorescence; percent of sucrose octasulfate shift, DMSO zero;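 active = mean Tm shift, scaled 0 neutral to 100 positive control, at about 1.3% or above, every replicate too, limit read from the data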
Target sequence (Q9HCT0 whole entry, looked up): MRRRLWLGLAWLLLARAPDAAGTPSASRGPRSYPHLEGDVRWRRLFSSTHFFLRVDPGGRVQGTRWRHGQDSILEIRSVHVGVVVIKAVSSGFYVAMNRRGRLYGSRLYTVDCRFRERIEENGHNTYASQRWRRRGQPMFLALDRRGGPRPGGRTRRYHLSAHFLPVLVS
NR3A LBD binder = modulates the human NR3A ligand-binding domain. NR3A LBD differential scanning fluorimetry, Tm shift; 0% = protein alone, 100% = glycine-bound protein. Tm shift relative to glycine control, % at 25 µM. 340,000 tested, 2.5% active. AID 1259313;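 active = melting temperature shift of at least 10% of the positive control shift, at one fixed dose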
ZTA DNA inh = blocks Epstein-Barr virus ZTA, an EBNA-1 counter-screen. 320,000 tested, 0.15% active. inhibition, % at 11 µM. P03206. ZTA-DNA binding, fluorescence polarization; in the data active = inhibition above about 33%
Target sequence (P03206 whole entry, looked up): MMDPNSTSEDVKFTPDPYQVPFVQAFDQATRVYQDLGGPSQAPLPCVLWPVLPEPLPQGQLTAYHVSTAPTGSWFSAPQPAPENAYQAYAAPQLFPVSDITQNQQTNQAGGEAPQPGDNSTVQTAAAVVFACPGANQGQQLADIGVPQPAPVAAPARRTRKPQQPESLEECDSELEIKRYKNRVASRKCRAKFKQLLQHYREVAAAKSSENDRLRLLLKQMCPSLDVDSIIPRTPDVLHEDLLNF
EBNA-1 inhibitor = blocks EBNA-1 binding to DNA. EBNA-1 DNA binding, fluorescence polarization. inhibition, % at 14.8 µM. AID 1950. 300,000 tested, 0.34% active; in the data active = inhibition above about 28%
DNA FID counter = fluorescent intercalator displacement, NS3 helicase counter-screen | 290,000 tested, 0.17% active | inhibition, % at 7.9 µM | DNA fluorescent intercalator displacement, fluorescence; in the data active = inhibition above about 37%;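 also: 0% = vehicle and 100% = reference compound; higher means more ethidium bromide displaced from hairpin DNA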
Starred values were filed as active, the others as inactive; x = not tested or not shown.

SMILES	NS3 helicase inh	FGF22 binding	NR3A LBD binder	ZTA DNA inh	EBNA-1 inhibitor	DNA FID counter
CCc1ccc2nc(NC(=O)CN3C(=O)NC4(CCCC4)C3=O)sc2c1	x	-0.4	11.2*	x	x	x
Cc1nc(-c2ccccc2)nc2[nH]ccc(=O)c12	3.9	x	10.0*	9.4	17.8	-4.3
Cc1cc(/C=C2\NC(=S)N(C)C2=O)ccc1N1CCCC1	10.9	-0.4	-14.9	-11.0	-7.3	0.0
CCc1sc(C(=O)Nc2ccc(NC(C)=O)cc2)cc1C	0.6	0.0	11.1*	22.5	8.5	-7.3
O=C(Cc1ccccc1)NNC(=O)Nc1cccc(Cl)c1	0.5	x	2.8	-8.6	-6.8	1.4
O=C(/C=C/c1ccccc1)NC(NC(=S)Nc1ccc(C(=O)O)cc1)C(Cl)(Cl)Cl (stereo unspecified)	20.4	x	13.1*	2.8	13.4	-23.8
COc1cccc(NC(=S)NN2CCN(C)CC2)c1	-1.9	x	12.2*	6.5	-4.2	-3.5
C[C@H](CO)N1C[C@H](C)[C@H](CN(C)C(=O)Nc2ccccc2)Oc2ncc(C#CC3CC3)cc2C1=O	x	-0.2	x	x	x	x
CC(=O)N(C)C[C@@H]1Oc2cc(C#CC(C)(C)O)ccc2S(=O)(=O)N([C@@H](C)CO)C[C@H]1C	x	-0.4	x	x	x	x
CCCN(C)C[C@H]1OCCCC[C@@H](C)Oc2ccc(NS(=O)(=O)c3cccs3)cc2C(=O)N([C@H](C)CO)C[C@@H]1C	x	-0.1	x	x	x	x
O=C(C[C@H]1CC[C@H](NC(=O)CCN2CCCCC2)[C@H](CO)O1)Nc1ccc(-c2ccccc2)cc1	x	-0.7	x	x	x	x
CCCNC(=O)Nc1ccc2c(c1)C(=O)N(C)C[C@H](OC)[C@@H](C)CN(C(=O)C1CCC1)[C@H](C)CO2	x	-0.2	x	x	x	x
CO[C@H]1CN(C)C(=O)c2cc(NC(=O)Nc3ccc(F)cc3)ccc2OC[C@H](C)NC[C@@H]1C	x	-0.1	x	x	x	x
COc1ccc2[nH]c(C(=O)N/N=C/c3ccccc3OC)cc2c1	-5.8	1.0	5.8	4.5	2.9	-26.0
CCOc1ccc(-c2cc(C(=O)NCCCN3CCOCC3)c3ccccc3n2)cc1	-20.7	0.1	2.5	-17.0	-1.1	19.0
N#C[C@H]1[C@H](c2ccc(C3=CCCC3)cc2)[C@H](CO)N1C(=O)C1CC1	x	-0.2	x	x	x	x
O=C(Oc1ccc2ccccc2c1)c1ccccc1	7.6	x	18.9*	-5.8	2.2	2.7
COc1ccc(NC(=O)c2ccc(-c3ccccc3C(F)(F)F)o2)cc1	-9.7	44.2*	-10.2	-14.1	1.9	-23.6
C[C@H](CO)N1C[C@H](C)[C@@H](CN(C)S(=O)(=O)c2ccc(F)cc2)Oc2ccc(N(C)C)cc2CC1=O	x	0.0	x	x	x	x
CCOc1ccc2nc(N3CCOCC3)nc(C)c2c1	0.1	x	-1.3	15.4	3.3	-10.7
CCOC(=O)Cc1cc(=O)n2[nH]c(-c3ccccc3)c(-c3ccccc3)c2n1	24.9	43.3*	-9.4	1.3	-1.7	-18.6
C[C@H](CO)N1C[C@H](C)[C@@H](CN(C)C(=O)Nc2ccc3c(c2)OCO3)Oc2ccc(NC(=O)Nc3ccc(C(F)(F)F)cc3)cc2C1=O	x	0.4	10.9*	x	x	x
O=C(O)C1CCC1C(=O)Nc1nc(-c2ccc(Cl)s2)cs1 (stereo unspecified)	3.8	-0.2	1.4	8.6	5.1	-14.0
Cc1cc(C)cc(N2C(=O)C=CC2=O)c1	x	0.4	1.6	x	x	x
CN1C(=O)c2cc(NC(=O)c3cccc(Cl)c3)ccc2OC[C@H]2O[C@@H](CC(=O)NC3CCCCC3)CC[C@H]21	x	1.4*	x	x	x	x
SMILES	NS3 helicase inh	FGF22 binding	NR3A LBD binder	ZTA DNA inh	EBNA-1 inhibitor	DNA FID counter
Cc1ccc(C2CC2C(=O)NNC(=S)Nc2ccc(Cl)cc2)cc1 (stereo unspecified)	6.9	x	11.7*	-13.9	-16.7	-14.2
Oc1ccc(/C=C/c2nc(-c3ccccc3O)n(-c3ccccc3)n2)cc1	-14.9	x	14.1*	9.0	12.5	-9.2
O=C(Nc1ccccc1N1CCCCC1)c1cccc([N+](=O)[O-])c1	-4.6	-0.1	1.4	-10.3	-17.1	3.9
CCOC(=O)CC(=O)CSc1nc2c(c(C)c1C#N)CCC2	12.3	x	19.9*	-2.6	-3.1	-4.0
OC(CN1CCCCC1)c1ccc(Br)cc1 (stereo unspecified)	x	43.7*	0.6	x	x	x
CCOC(=O)N1CCN(C(=O)CSc2nnc(-c3cccc(OC)c3)o2)CC1	6.6	x	-1.9	-9.1	0.0	-30.3
COCCOc1ccc(C(F)(F)F)cc1NC(=O)COC(=O)Cc1c[nH]c2ccccc12	x	0.1	21.4*	2.0	x	x
CC(=O)Nc1ccc2nc(-c3ccc(Br)o3)[nH]c2c1	12.7	x	8.0	-17.1	-2.1	-3.5
Cc1ccc(C(=O)NNC(=O)C2CCN(C(=O)OC(C)(C)C)CC2)cc1	-0.2	0.2	30.1*	10.7	5.2	-12.4
COc1ccc(CCN(Cc2nc(-c3ccccc3)no2)Cc2nc(-c3ccccc3)no2)cc1OC	1.6	x	16.0*	5.5	-3.7	-0.2
C[C@@H]1CN([C@@H](C)CO)C(=O)c2cc(NC(=O)NC3CCCCC3)ccc2O[C@@H](C)CCCCO[C@@H]1CN(C)S(=O)(=O)c1cccs1	x	0.0	x	x	x	x
O=C(Nc1cc(-c2ccccc2)cs1)c1ccco1	x	0.7	12.3*	x	x	x
CCCNC(=O)N(C)C[C@H]1Oc2ncc(C#CC3CC3)cc2C(=O)N([C@H](C)CO)C[C@@H]1C	x	0.2	x	x	x	x
Cc1ccc(Nc2nc(Cl)c(C=O)s2)cc1Cl	4.7	0.3	21.3*	-8.4	0.6	3.5
O=[N+]([O-])c1ccc(-c2nc(NCc3cccnc3)c3ccccc3n2)cc1	6.9	-0.1	37.1*	x	x	3.1
CC(C)C[C@H](NC(=O)c1[nH]cnc1C(=O)Nc1ccc(CNC(=O)OC(C)(C)C)cc1)C(=O)OCc1ccccc1	x	-0.1	36.2*	7.3	6.4	x
CN(C)C(=O)C(=O)c1c(-c2ccccc2)cc2ccccn12	-1.0	x	-1.5	-20.6	4.1	-5.1
O=C(CN(c1cccc(Cl)c1)S(=O)(=O)c1ccc(Cl)cc1)N1CCc2ccccc2C1	-6.2	x	10.6*	0.7	6.5	-18.6
Cc1cccc(-[n+]2c(C)cc(C)c3c(=O)[nH]c(=O)[nH]c32)c1	8.1	-0.1	11.5*	-9.4	-5.0	-5.3
CC1=CC2=NC(=O)/C(=C\c3cc(C)n(-c4ccccc4)c3C)C(=N)N2O1	-3.1	-0.1	-7.0	-1.8	5.1	-6.2
O=C(N/N=C/c1c[nH]c2ccccc12)C1COc2ccccc2O1 (stereo unspecified)	4.4	x	28.1*	6.0	2.0	1.6
CC(=O)N1CC2(C1)[C@@H](c1ccc(-c3ccccc3C)cc1)[C@@H](CO)N2C(C)=O	x	-0.1	x	x	x	x
Cc1nnc(SCc2ccccc2)[nH]c1=O	-2.9	0.2	2.2	9.8	6.3	-0.5
